Source: ChEMBL document CHEMBL4130628, “Identification and Pharmacological Profile of an Indane Based Series of Ghrelin Receptor Full Agonists” (J Med Chem, 2018)

Tests used:
[1] = 1-octanol/aqueous buffer distribution coefficient, log D of compound at pH 7.4; type: physicochemical
[2] = biological target: T1, Growth hormone secretagogue receptor type 1 (Homo sapiens, UniProt Q92847); experiment: Agonist activity at human GHS receptor assessed as intracellular myo-IP1 secretion after 90 mins by HTRF analysis; type: functional, cell-based
T1 sequence (Q92847 whole entry): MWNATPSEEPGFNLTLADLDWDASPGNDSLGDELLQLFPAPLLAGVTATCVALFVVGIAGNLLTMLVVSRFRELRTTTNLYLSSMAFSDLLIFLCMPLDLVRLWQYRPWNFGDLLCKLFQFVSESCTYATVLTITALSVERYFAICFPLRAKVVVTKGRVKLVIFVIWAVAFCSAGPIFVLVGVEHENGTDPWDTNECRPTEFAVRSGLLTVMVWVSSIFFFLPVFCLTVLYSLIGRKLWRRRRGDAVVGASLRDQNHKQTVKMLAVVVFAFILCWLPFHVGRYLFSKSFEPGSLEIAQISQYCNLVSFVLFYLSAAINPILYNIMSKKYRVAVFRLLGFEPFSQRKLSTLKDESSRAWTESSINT

[3] = biological target: T1, Growth hormone secretagogue receptor type 1; experiment: Displacement of human [125I]-ghrelin from GHS-R1a (unknown origin) expressed in HEK293 cell membranes after 1 hr by radioligand binding assay
[4] = biological target: Voltage-gated inwardly rectifying potassium channel KCNH2 (Homo sapiens, UniProt Q12809); experiment: Inhibition of human ERG expressed in CHO cells; type: cell-based
Voltage-gated inwardly rectifying potassium channel KCNH2, sequence (Q12809 whole entry): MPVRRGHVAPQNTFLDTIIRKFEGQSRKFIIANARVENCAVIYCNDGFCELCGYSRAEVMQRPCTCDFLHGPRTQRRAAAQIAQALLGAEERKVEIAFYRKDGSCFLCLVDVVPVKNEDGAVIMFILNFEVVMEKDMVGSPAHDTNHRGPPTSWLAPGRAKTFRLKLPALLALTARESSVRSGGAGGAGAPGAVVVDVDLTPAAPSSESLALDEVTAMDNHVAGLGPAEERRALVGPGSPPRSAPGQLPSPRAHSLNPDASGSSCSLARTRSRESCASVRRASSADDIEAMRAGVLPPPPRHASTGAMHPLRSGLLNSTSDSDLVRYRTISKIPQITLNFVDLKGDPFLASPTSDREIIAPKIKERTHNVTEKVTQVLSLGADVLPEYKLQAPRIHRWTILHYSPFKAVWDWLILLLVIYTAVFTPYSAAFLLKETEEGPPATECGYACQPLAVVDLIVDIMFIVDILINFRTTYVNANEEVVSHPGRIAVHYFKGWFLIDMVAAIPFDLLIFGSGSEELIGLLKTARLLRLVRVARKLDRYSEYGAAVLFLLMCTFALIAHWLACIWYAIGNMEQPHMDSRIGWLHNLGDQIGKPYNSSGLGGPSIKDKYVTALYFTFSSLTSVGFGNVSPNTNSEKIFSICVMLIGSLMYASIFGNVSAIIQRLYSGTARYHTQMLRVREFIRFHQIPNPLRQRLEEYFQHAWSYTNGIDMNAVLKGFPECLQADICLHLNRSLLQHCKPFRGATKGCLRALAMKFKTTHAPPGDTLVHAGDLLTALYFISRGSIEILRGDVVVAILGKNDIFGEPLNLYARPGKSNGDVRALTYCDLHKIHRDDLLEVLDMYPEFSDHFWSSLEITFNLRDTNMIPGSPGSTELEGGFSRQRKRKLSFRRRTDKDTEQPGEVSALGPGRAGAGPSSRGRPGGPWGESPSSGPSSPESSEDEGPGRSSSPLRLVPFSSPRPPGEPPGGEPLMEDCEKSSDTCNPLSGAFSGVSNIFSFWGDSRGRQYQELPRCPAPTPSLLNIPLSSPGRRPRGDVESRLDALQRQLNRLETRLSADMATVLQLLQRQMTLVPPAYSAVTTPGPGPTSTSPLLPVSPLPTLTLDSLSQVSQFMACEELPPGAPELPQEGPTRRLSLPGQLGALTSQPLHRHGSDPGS
Method in brief: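 hERG currents recorded from CHO cells expressing hERG.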

[5] = Intrinsic clearance in human liver microsomes; type: ADME, microsome; details: read-out: CLH
hERG (KCNH2) = hERG (KCNH2) (Homo sapiens, UniProt Q12809); experiment: Inhibition of human ERG expressed in CHO cells at 11 uM relative to control; type: cell-based; details: CHO cells that express hERG
hERG (KCNH2), sequence (Q12809 whole entry): as above

[6] = 1-octanol/aqueous buffer, read-out: logD

Cc1ccc2[nH]c(C(=O)N[C@H]3Cc4ccccc4[C@@H]3NC(=O)[C@H]3COCCN(C)C3)cc2c1
logD [1, 6]: 3.7 | EC50 ([2]; read-out: EC50): 21 nM

CN1CCCCC(C(=O)N[C@H]2c3ccccc3C[C@@H]2NC(=O)c2ccc3c(ccn3C)c2)C1 (stereo in doubt; 28)
logD ([1]; octanol/water): 1.6 | IC50 ([3]; read-out: IC50): 189 nM | EC50 ([2]; read-out: EC50): 76 nM

Nc1ccncc1C(=O)N[C@H]1c2ccccc2C[C@@H]1NC(=O)c1cc2c(F)cc(F)cc2[nH]1
logD [1, 6]: 3.1 | IC50 ([3]; read-out: IC50): 14 nM | EC50 ([2]; read-out: EC50): 3 nM

Cn1ccc2cc(C(=O)N[C@H]3Cc4ccccc4[C@@H]3NC(=O)c3cnccc3N)c(F)cc21
logD [1, 6]: 3.1 | EC50 ([2]; read-out: EC50): 135 nM

Cc1ccc2[nH]c(C(=O)N[C@H]3Cc4ccccc4[C@@H]3NC(=O)CCN(C)C)cc2c1
IC50 ([3]; read-out: IC50): 16 nM | IC50 [4]: 7940 nM | EC50 ([2]; read-out: EC50): 21 nM

CN1CC[C@H](C(=O)N[C@H]2c3ccccc3C[C@@H]2NC(=O)c2ccc3c(ccn3C)c2)C1
logD [1, 6]: 1.4 | IC50 ([3]; read-out: IC50): 343 nM | EC50 ([2]; read-out: EC50): 250 nM

Cc1ccc2[nH]c(C(=O)N[C@@H]3Cc4ccccc4[C@@H]3NC(=O)CCN(C)C)cc2c1
IC50 ([3]; read-out: IC50): 1260 nM | IC50 [4]: 6310 nM | EC50 ([2]; read-out: EC50): 1500 nM

CN1CCO[C@@H](C(=O)N[C@H]2c3ccccc3C[C@@H]2NC(=O)c2ccc3c(ccn3C)c2)C1
logD [1, 6]: 2.4 | IC50 ([3]; read-out: IC50): > 2900 nM | IC50 ([3]; read-out: pIC50 (converted)): > 3160 nM | EC50 ([2]; read-out: EC50): 274 nM

CN1CCC[C@@H]1CC(=O)N[C@H]1c2ccccc2C[C@@H]1NC(=O)c1ccc2c(ccn2C)c1
logD [1, 6]: 1.8 | IC50 ([3]; read-out: IC50): 184 nM | EC50 ([2]; read-out: EC50): > 740 nM | EC50 ([2]; read-out: pEC50 (converted)): > 794 nM

Nc1ccncc1C(=O)N[C@H]1c2ccccc2C[C@@H]1NC(=O)c1cc2ccccc2[nH]1
logD [1, 6]: 2.4 | IC50 ([3]; read-out: IC50): 49 nM | EC50 ([2]; read-out: EC50): 25 nM

CN1CCCO[C@@H](C(=O)N[C@H]2c3ccccc3C[C@@H]2NC(=O)c2ccc3c(ccn3C)c2)C1
logD [1, 6]: 2.3 | pIC50 ([3]; hek293): < 6 | IC50 ([3]; read-out: IC50): > 1000 nM | EC50 ([2]; read-out: EC50): 262 nM

Cn1c(C(=O)N[C@H]2Cc3ccccc3[C@@H]2NC(=O)c2cnccc2N)cc2ccccc21
logD [1, 6]: 4.1 | IC50 ([3]; read-out: IC50): 246 nM | EC50 ([2]; read-out: EC50): 15 nM

CN1N=C2CCN(C(=O)[C@@H](COCc3ccccc3)NC(=O)C(C)(C)N)C[C@@]2(Cc2ccccc2)C1=O [CAPROMORELIN]
IC50 ([3]; read-out: IC50): 22 nM | EC50 ([2]; read-out: EC50): 0.9 nM

CN(C)CCC(=O)N[C@H]1c2ccccc2C[C@@H]1NC(=O)c1cc2cc(F)c(F)cc2[nH]1
IC50 ([3]; read-out: IC50): 98 nM | IC50 [4]: 3980 nM | EC50 ([2]; read-out: EC50): 35 nM

Cc1ccc2[nH]c(C(=O)N[C@H]3Cc4ccccc4[C@H]3NC(=O)CCN(C)C)cc2c1
IC50 ([3]; read-out: IC50): 69 nM | IC50 [4]: 25100 nM | EC50 ([2]; read-out: EC50): 100 nM

Cn1ccc2c(F)c(C(=O)N[C@H]3Cc4ccccc4[C@@H]3NC(=O)c3cnccc3N)ccc21
logD [1, 6]: 2.9 | IC50 ([3]; read-out: IC50): 13 nM | EC50 ([2]; read-out: EC50): 3 nM | EC50 ([2]; read-out: pEC50 (converted)): 10 nM

CC(=O)N1CCO[C@H](C(=O)N[C@H]2c3ccccc3C[C@@H]2NC(=O)c2ccc3c(ccn3C)c2)C1
logD [1, 6]: 2.2 | EC50 ([2]; read-out: EC50): > 7700 nM | EC50 ([2]; read-out: pEC50 (converted)): > 10000 nM

Cc1ccc2[nH]c(C(=O)N[C@H]3Cc4ccccc4[C@@H]3NC(=O)[C@@H]3CNCCOC3)cc2c1
logD [1, 6]: 2.6 | EC50 ([2]; read-out: EC50): 137 nM

Nc1ccncc1C(=O)N[C@H]1c2ccccc2C[C@@H]1NC(=O)c1nc2cc(F)c(F)cc2[nH]1
logD [1, 6]: 2.4 | IC50 ([3]; read-out: IC50): 89 nM | EC50 ([2]; read-out: EC50): 23 nM

COCCNCCC(=O)N[C@H]1c2ccccc2C[C@@H]1NC(=O)c1cc2ccccc2n1C
IC50 ([3]; read-out: IC50): 430 nM | IC50 [4]: 1580 nM | EC50 ([2]; read-out: EC50): 160 nM

CN1CCCO[C@H](C(=O)N[C@H]2c3ccccc3C[C@@H]2NC(=O)c2ccc3c(ccn3C)c2)C1
logD [1, 6]: 2.3 | IC50 ([3]; read-out: IC50): 71 nM | EC50 ([2]; read-out: EC50): 10 nM

Cn1ccc2cc(C(=O)N[C@H]3Cc4ccccc4[C@@H]3NC(=O)c3cnccc3N)cc(F)c21
logD [1, 6]: 4 | EC50 ([2]; read-out: EC50): 7 nM

CN1CCC[C@@H](C(=O)N[C@H]2c3ccccc3C[C@@H]2NC(=O)c2ccc3c(ccn3C)c2)C1
logD [1, 6]: 1.9 | IC50 ([3]; read-out: IC50): 528 nM | EC50 ([2]; read-out: EC50): 170 nM

CN1CCCCC(C(=O)N[C@H]2c3ccccc3C[C@@H]2NC(=O)c2ccc3c(ccn3C)c2)C1 (stereo in doubt; 27)
logD [1, 6]: 2.1 | IC50 ([3]; read-out: IC50): 107 nM | EC50 ([2]; read-out: EC50): 36 nM

Cc1ccc2[nH]c(C(=O)N[C@H]3Cc4ccccc4[C@@H]3NC(=O)c3cnccc3N)cc2c1
logD [1, 6]: 3 | IC50 ([3]; read-out: IC50): 35 nM | EC50 ([2]; read-out: EC50): 14 nM

N#Cc1ccc2[nH]c(C(=O)N[C@H]3Cc4ccccc4[C@@H]3NC(=O)c3cnccc3N)cc2c1
logD [1, 6]: 2.1 | IC50 ([3]; read-out: IC50): 187 nM | EC50 ([2]; read-out: EC50): 44 nM

CN1CCC[C@H]1CC(=O)N[C@H]1c2ccccc2C[C@@H]1NC(=O)c1ccc2c(ccn2C)c1
logD [1, 6]: 1.7 | IC50 ([3]; read-out: IC50): 29 nM | EC50 ([2]; read-out: EC50): 19 nM

CN(C)CCNC(=O)[C@@H]1c2ccccc2C[C@H]1NC(=O)c1cc2ccccc2[nH]1
logD [1, 6]: 2.3 | IC50 ([3]; read-out: IC50): 560 nM | IC50 [4]: 12600 nM | microsomal CLint [5]: 3 µL/min/mg | EC50 ([2]; read-out: EC50): 630 nM

CN1CC[C@@H](C(=O)N[C@H]2c3ccccc3C[C@@H]2NC(=O)c2ccc3c(ccn3C)c2)C1
logD [1, 6]: 1.4 | IC50 ([3]; read-out: IC50): 288 nM | EC50 ([2]; read-out: EC50): 129 nM

O=C(N[C@H]1Cc2ccccc2[C@@H]1NC(=O)[C@H]1CCNC1)c1cc2cc(F)ccc2[nH]1
IC50 ([3]; read-out: IC50): 189 nM | IC50 [4]: > 10000 nM | EC50 ([2]; read-out: EC50): 47 nM

Cc1ccc2[nH]c(C(=O)N[C@@H]3Cc4ccccc4[C@H]3NC(=O)CCN(C)C)cc2c1
IC50 ([3]; read-out: IC50): 930 nM | IC50 [4]: 2510 nM | EC50 ([2]; read-out: EC50): 226 nM

Cc1ccc2[nH]c(C(=O)N[C@H]3Cc4ccccc4[C@@H]3C(=O)N[C@H]3CCCN(C)C3)cc2c1
inhibition at 11 µM (hERG (KCNH2)): 30% | logD [1, 6]: 3 | microsomal CLint [5]: 132 µL/min/mg | EC50 ([2]; read-out: EC50): 0.1 nM

CN1CCC[C@H](C(=O)N[C@H]2c3ccccc3C[C@@H]2NC(=O)c2ccc3c(ccn3C)c2)C1
logD [1, 6]: 2.1 | IC50 ([3]; read-out: IC50): 556 nM | EC50 ([2]; read-out: EC50): 28 nM

Cc1ccc2[nH]c(C(=O)N[C@H]3Cc4ccccc4[C@@H]3C(=O)N(C)CCN(C)C)cc2c1
inhibition at 11 µM (hERG (KCNH2)): 50% | logD [1, 6]: 2.5 | IC50 ([3]; read-out: IC50): 14 nM | microsomal CLint [5]: 26 µL/min/mg | EC50 ([2]; read-out: EC50): 5 nM

Cc1ccc2[nH]c(C(=O)N[C@H]3Cc4ccccc4[C@H]3C(=O)NCCN(C)C)cc2c1
inhibition at 11 µM (hERG (KCNH2)): 42% | logD [1, 6]: 2.3
